One experiment has as its system HepG2. Put plainly: Antiproliferative activity against human HepG2 cells incubated for 72 hrs by MTT assay. The class given is functional, cell-based. The settings on record: HepG2, 72 h. In a few lines:
(§1)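 Cells in exponential growth were plated at 3×10^3 cells/well and grown 24 h at 37 °C in 5% CO2. They were then exposed to a range of drug concentrations for 72 h. MTT (5 mg/mL solution) was added for 4 h, the medium was discarded, and formazan was dissolved in DMSO before reading A490. Drug-free wells served as blanks. % inhibition was calculated as 1 − (sample−blank)/(control−blank), and IC50 was taken as the concentration giving 50% inhibition.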
A general note: Tetrazolium assays rely on reduction of a dye to a coloured formazan, in cell work by metabolically active cells.

In the next experiment the test system is MDCK. The experiment is described as follows: Cytotoxicity against MDCK cells incubated for 72 hrs by MTT assay. It counts as cell-based. The settings on record: Canis lupus familiaris. In a few lines:
as §1

The subject of another experiment is HeLa. Put plainly: Antiproliferative activity against human HeLa cells incubated for 72 hrs by MTT assay. It counts as functional, cell-based. The procedure, abridged:
as §1

For the next experiment, the system named is A549. Put plainly: Antiproliferative activity against human A549 cells incubated for 72 hrs by MTT assay. It counts as functional, cell-based. The settings on record: A549, 72 h. The procedure, abridged:
as §1

A further experiment deals with MCF7. The experiment is described as follows: Antiproliferative activity against human MCF7 cells incubated for 72 hrs by MTT assay. It counts as functional, cell-based. Conditions: MCF7, 72 h. The procedure, abridged:
as §1

A word on the IC50: it is the point on the concentration scale where inhibition reaches its midpoint. Low values mean higher potency, high ones lower potency. Regarding `CC1(C)[C@@H](OC(=O)[C@@H]2CCCN2)CC[C@]2(C)[C@H]3C(=O)C=C4[C@@H]5C[C@@](C)(C(=O)OCc6ccccc6)CC[C@]5(C)CC[C@@]4(C)[C@]3(C)CC[C@@H]12`, the IC50 turned out to be 6.39 µM in the experiment with HepG2; 9.63 µM in the experiment with MDCK; 9.05 µM in the experiment with HeLa; 4.73 µM with A549; 5.22 µM in the experiment with MCF7.

In the case of `CN(CC(=O)N[C@H]1CC[C@]2(C)[C@H]3C(=O)C=C4[C@@H]5C[C@@](C)(C(=O)OCc6ccccc6)CC[C@]5(C)CC[C@@]4(C)[C@]3(C)CC[C@H]2C1(C)C)C(=O)OC(C)(C)C`, the IC50 in the experiment on HepG2, in the experiment with MDCK, with HeLa, in the experiment with A549 and with MCF7 was more than 40 µM throughout.

As for `CC(C)C[C@H](N)C(=O)O[C@H]1CC[C@]2(C)[C@H]3C(=O)C=C4[C@@H]5C[C@@](C)(C(=O)OCc6ccccc6)CC[C@]5(C)CC[C@@]4(C)[C@]3(C)CC[C@H]2C1(C)C`, the half-maximal inhibitory concentration (IC50) in the experiment on HepG2 turned out to be 14.9 µM; in the experiment on MDCK, 19.3 µM; with HeLa, 43.1 µM; in the experiment on A549, 22.9 µM; in the experiment with MCF7, 11.9 µM.

`CC[C@H](C)[C@H](NC(=O)OC(C)(C)C)C(=O)O[C@H]1CC[C@]2(C)[C@H]3C(=O)C=C4[C@@H]5C[C@@](C)(C(=O)OCc6ccccc6)CC[C@]5(C)CC[C@@]4(C)[C@]3(C)CC[C@H]2C1(C)C`: the half-inhibitory concentration (IC50) with HepG2, with MDCK, in the experiment on HeLa, in the experiment with A549 and with MCF7 was more than 40 µM in each case.

As for `CNCC(=O)N[C@H]1CC[C@]2(C)[C@H]3C(=O)C=C4[C@@H]5C[C@@](C)(C(=O)OCc6ccccc6)CC[C@]5(C)CC[C@@]4(C)[C@]3(C)CC[C@H]2C1(C)C`, the half-inhibitory concentration (IC50) in the experiment with HepG2 was 3.79 µM; in the experiment with MDCK it was 3.17 µM; with HeLa it was 3.2 µM; in the experiment with A549, 3.35 µM; in the experiment with MCF7, 3.41 µM.

As to `CC(C)(C)OC(=O)N[C@@H](Cc1ccccc1)C(=O)O[C@H]1CC[C@]2(C)[C@H]3C(=O)C=C4[C@@H]5C[C@@](C)(C(=O)OCc6ccccc6)CC[C@]5(C)CC[C@@]4(C)[C@]3(C)CC[C@H]2C1(C)C`, the IC50 with HepG2, in the experiment with MDCK, in the experiment with HeLa, with A549 and in the experiment on MCF7 was more than 40 µM each time.

As to `CC(C)(C)OC(=O)NCC(=O)O[C@H]1CC[C@]2(C)[C@H]3C(=O)C=C4[C@@H]5C[C@@](C)(C(=O)OCc6ccccc6)CC[C@]5(C)CC[C@@]4(C)[C@]3(C)CC[C@H]2C1(C)C`, the IC50 in the experiment on HepG2, with MDCK, in the experiment on HeLa, with A549 and in the experiment with MCF7 was more than 40 µM each time.

`C[C@H](NC(=O)OC(C)(C)C)C(=O)O[C@H]1CC[C@]2(C)[C@H]3C(=O)C=C4[C@@H]5C[C@@](C)(C(=O)OCc6ccccc6)CC[C@]5(C)CC[C@@]4(C)[C@]3(C)CC[C@H]2C1(C)C`: the IC50 with HepG2, in the experiment with MDCK, in the experiment on HeLa, in the experiment on A549 and in the experiment on MCF7 was more than 40 µM throughout.

As to `CC(C)C[C@H](NC(=O)OC(C)(C)C)C(=O)O[C@H]1CC[C@]2(C)[C@H]3C(=O)C=C4[C@@H]5C[C@@](C)(C(=O)OCc6ccccc6)CC[C@]5(C)CC[C@@]4(C)[C@]3(C)CC[C@H]2C1(C)C`, the concentration for half-maximal inhibition (IC50) in the experiment on HepG2, with MDCK, with HeLa, in the experiment with A549 and with MCF7 was more than 40 µM throughout.

As for `CC1(C)[C@@H](OC(=O)CN)CC[C@]2(C)[C@H]3C(=O)C=C4[C@@H]5C[C@@](C)(C(=O)OCc6ccccc6)CC[C@]5(C)CC[C@@]4(C)[C@]3(C)CC[C@@H]12`, the concentration for half-maximal inhibition (IC50) in the experiment on HepG2 turned out to be 3.31 µM; in the experiment on MDCK it was 4.43 µM; with HeLa, 3.3 µM; with A549 it was 2.75 µM; in the experiment with MCF7, 3.81 µM.

Regarding `CNCC(=O)O[C@H]1CC[C@]2(C)[C@H]3C(=O)C=C4[C@@H]5C[C@@](C)(C(=O)OCc6ccccc6)CC[C@]5(C)CC[C@@]4(C)[C@]3(C)CC[C@H]2C1(C)C`, the concentration for half-maximal inhibition (IC50) was 4.56 µM with HepG2; 5.76 µM with MDCK; 8 µM in the experiment with HeLa; 5 µM in the experiment on A549; 3.89 µM in the experiment on MCF7.

Take `CC[C@H](C)[C@H](NC(=O)OC(C)(C)C)C(=O)N[C@H]1CC[C@]2(C)[C@H]3C(=O)C=C4[C@@H]5C[C@@](C)(C(=O)OCc6ccccc6)CC[C@]5(C)CC[C@@]4(C)[C@]3(C)CC[C@H]2C1(C)C`: the IC50 in the experiment on HepG2, in the experiment on MDCK, with HeLa, in the experiment with A549 and in the experiment on MCF7 was more than 40 µM in each case.

For the compound `CC(C)C[C@H](NC(=O)OC(C)(C)C)C(=O)N[C@H]1CC[C@]2(C)[C@H]3C(=O)C=C4[C@@H]5C[C@@](C)(C(=O)OCc6ccccc6)CC[C@]5(C)CC[C@@]4(C)[C@]3(C)CC[C@H]2C1(C)C`, the half-maximal inhibitory concentration (IC50) in the experiment on HepG2, with MDCK, in the experiment on HeLa, in the experiment on A549 and with MCF7 was more than 40 µM throughout.

`CSCC[C@H](N)C(=O)N[C@H]1CC[C@]2(C)[C@H]3C(=O)C=C4[C@@H]5C[C@@](C)(C(=O)OCc6ccccc6)CC[C@]5(C)CC[C@@]4(C)[C@]3(C)CC[C@H]2C1(C)C`: the IC50 with HepG2 turned out to be 4.09 µM; with MDCK it was 6.25 µM; in the experiment on HeLa it was 3.1 µM; with A549, 6.97 µM; in the experiment with MCF7, 7 µM.

Turning to `CC[C@H](C)[C@H](N)C(=O)N[C@H]1CC[C@]2(C)[C@H]3C(=O)C=C4[C@@H]5C[C@@](C)(C(=O)OCc6ccccc6)CC[C@]5(C)CC[C@@]4(C)[C@]3(C)CC[C@H]2C1(C)C`, the half-inhibitory concentration (IC50) in the experiment with HepG2 came to 5.15 µM; in the experiment with MDCK it was 4.13 µM; in the experiment with HeLa, 2.94 µM; with A549, 3.43 µM; with MCF7 it was 4.69 µM.

Turning to `CSCC[C@H](NC(=O)OC(C)(C)C)C(=O)O[C@H]1CC[C@]2(C)[C@H]3C(=O)C=C4[C@@H]5C[C@@](C)(C(=O)OCc6ccccc6)CC[C@]5(C)CC[C@@]4(C)[C@]3(C)CC[C@H]2C1(C)C`, the half-inhibitory concentration (IC50) in the experiment with HepG2, in the experiment with MDCK, in the experiment on HeLa, in the experiment on A549 and in the experiment on MCF7 was more than 40 µM throughout.

Regarding `CSCC[C@H](NC(=O)OC(C)(C)C)C(=O)N[C@H]1CC[C@]2(C)[C@H]3C(=O)C=C4[C@@H]5C[C@@](C)(C(=O)OCc6ccccc6)CC[C@]5(C)CC[C@@]4(C)[C@]3(C)CC[C@H]2C1(C)C`, the IC50 in the experiment with HepG2, in the experiment with MDCK, with HeLa, with A549 and in the experiment on MCF7 was more than 40 µM throughout.

Regarding `CC(C)C[C@H](N)C(=O)N[C@H]1CC[C@]2(C)[C@H]3C(=O)C=C4[C@@H]5C[C@@](C)(C(=O)OCc6ccccc6)CC[C@]5(C)CC[C@@]4(C)[C@]3(C)CC[C@H]2C1(C)C`, the concentration for half-maximal inhibition (IC50) was 6.21 µM with HepG2; 4.65 µM in the experiment on MDCK; 2.3 µM in the experiment with HeLa; 3.28 µM in the experiment with A549; 6.1 µM in the experiment with MCF7.

For the compound `CC(C)(C)OC(=O)NCC(=O)N[C@H]1CC[C@]2(C)[C@H]3C(=O)C=C4[C@@H]5C[C@@](C)(C(=O)OCc6ccccc6)CC[C@]5(C)CC[C@@]4(C)[C@]3(C)CC[C@H]2C1(C)C`, the IC50 in the experiment on HepG2, in the experiment with MDCK, in the experiment with HeLa, in the experiment on A549 and with MCF7 was more than 40 µM in each case.

Regarding `CSCC[C@H](N)C(=O)O[C@H]1CC[C@]2(C)[C@H]3C(=O)C=C4[C@@H]5C[C@@](C)(C(=O)OCc6ccccc6)CC[C@]5(C)CC[C@@]4(C)[C@]3(C)CC[C@H]2C1(C)C`, the half-inhibitory concentration (IC50) with HepG2 is 9.96 µM; in the experiment on MDCK, 39.2 µM; in the experiment on HeLa, 10.6 µM; in the experiment on A549, 7.53 µM; with MCF7, 8.07 µM.

On to `CC1(C)[C@@H](NC(=O)CN)CC[C@]2(C)[C@H]3C(=O)C=C4[C@@H]5C[C@@](C)(C(=O)OCc6ccccc6)CC[C@]5(C)CC[C@@]4(C)[C@]3(C)CC[C@@H]12`, for which the IC50 in the experiment on HepG2 came to 3.47 µM; in the experiment with MDCK, 3.75 µM; with HeLa, 3.01 µM; in the experiment on A549 it was 2.44 µM; in the experiment on MCF7 it was 2.85 µM.

For the compound `CC1(C)[C@@H](NC(=O)[C@@H](N)Cc2ccccc2)CC[C@]2(C)[C@H]3C(=O)C=C4[C@@H]5C[C@@](C)(C(=O)OCc6ccccc6)CC[C@]5(C)CC[C@@]4(C)[C@]3(C)CC[C@@H]12`, the IC50 in the experiment on HepG2 is 5.05 µM; in the experiment on MDCK, 5.02 µM; in the experiment with HeLa, 2.24 µM; in the experiment with A549 it was 3.01 µM; in the experiment on MCF7, 3.28 µM.

`CC(C)(C)OC(=O)N[C@@H](Cc1ccccc1)C(=O)N[C@H]1CC[C@]2(C)[C@H]3C(=O)C=C4[C@@H]5C[C@@](C)(C(=O)OCc6ccccc6)CC[C@]5(C)CC[C@@]4(C)[C@]3(C)CC[C@H]2C1(C)C`: the IC50 in the experiment with HepG2, in the experiment on MDCK, in the experiment on HeLa, in the experiment on A549 and in the experiment with MCF7 was more than 40 µM in each case.

For the compound `CC1(C)[C@@H](OC(=O)[C@@H](N)Cc2ccccc2)CC[C@]2(C)[C@H]3C(=O)C=C4[C@@H]5C[C@@](C)(C(=O)OCc6ccccc6)CC[C@]5(C)CC[C@@]4(C)[C@]3(C)CC[C@@H]12`, the IC50 was more than 40 µM in the experiment on HepG2; 14.4 µM in the experiment on MDCK; 18.8 µM in the experiment with HeLa; 17 µM in the experiment on A549; 14.4 µM with MCF7.
